From ChEMBL document CHEMBL4765334, “Chemical profiling of HIV-1 capsid-targeting antiviral PF74” (Eur J Med Chem, 2020)

How the values were obtained:
[1] = tested on: Human immunodeficiency virus 1; assay: Binding affinity to covalently-crosslinked hexameric HIV1 capsid protein A14C/E45C/W184A/M185A mutant expressed in Escherichia coli BL21(DE3)RIL assessed as change in melting temperature at 20 uM incubated for 30 mins by thermal shift dye based fluorescence analysis
How it was run: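 Thermal shift: 15 μM CA121 in 50 mM sodium phosphate pH 8.0 with Sypro Orange and compound at 20 μM final or DMSO control. Heated 25 to 95 °C at 0.2 °C/10 s; fluorescence Ex 475–500, Em 520–590 nm. ΔTm = Tm(compound) − T0(DMSO) for CA hexamer melting.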

[2] = tested on: TZM; assay: Cytotoxicity against human TZM-GFP cells incubated for 72 hrs by XTT assay; type: cell-based; details: tzm, 72 h
How it was run: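 TZM-GFP cells seeded at 1 × 10^4 per well and exposed continuously to increasing compound concentrations for 72 h. Viable cell number read by XTT proliferation kit. CC50 fitted as log(inhibitor) vs normalized response, variable slope, per independent assay and averaged. Run in duplicate, at least two independent experiments, reported as mean ± standard deviation.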

[3] = tested on: Human immunodeficiency virus 1; assay: Antiviral activity against HIV1 NL4-3 infected in human TZM-GFP cells assessed as number of GFP positive cells incubated for 48 hrs by imaging reader; type: functional, organism-based; details: Human immunodeficiency virus 1, NL4-3, TZM
How it was run: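 TZM-GFP cells seeded 1 × 10^4/well and given increasing compound concentrations 24 h later; infected with HIV-1 NL4-3 (MOI = 1) after a further 24 h. Read-out after 48 h: GFP-positive cell counts (LTR-driven) versus DMSO controls. EC50 fitted as log(inhibitor) vs normalized response, variable slope, per experiment and averaged; mean ± SD, duplicates, at least two independent experiments.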

Row | SMILES | ΔTm [1] | CC50 [2] | EC50 [3]
1 | O=C(Cc1c[nH]c2ccccc12)N[C@@H](Cc1ccccc1)C(=O)Nc1ccc2ncsc2c1 | 0 °C | 68 µM | > 20 µM
2 | O=C(Cc1c[nH]c2ccccc12)N[C@@H](Cc1ccccc1)C(=O)NCc1cccc2[nH]ccc12 | 0.5 °C | < 100 µM | > 20 µM
3 | CCn1cc(CC(=O)N[C@@H](Cc2ccccc2)C(=O)N(C)c2ccc(C)cc2)c2ccccc21 | 8.6 °C | 14 µM | 0.34 µM
4 | Cc1[nH]c2ccccc2c1CC(=O)N[C@@H](Cc1ccccc1)C(=O)Nc1ccc(Cl)cc1 | 0 °C | > 100 µM | > 20 µM
5 | Cc1[nH]c2ccccc2c1CC(=O)N[C@@H](Cc1ccccc1)C(=O)N(C)c1cccnn1 | 3.2 °C | > 100 µM | 3.7 µM
6 | CCn1cc(CC(=O)N[C@@H](Cc2ccccc2)C(=O)N(C)c2cccc(F)c2)c2ccccc21 | 5.9 °C | 31 µM | 0.84 µM
7 | Cc1c(CC(=O)N[C@@H](Cc2ccccc2)C(=O)N(C)c2ccc(Cl)cc2)c2ccccc2n1C(C)C | 8.5 °C | 14 µM | 0.15 µM
8 | O=C(Cc1c[nH]c2ccccc12)N[C@@H](Cc1ccccc1)C(=O)Nc1cccnn1 | 0.8 °C | > 100 µM | > 20 µM
9 | CC(C)n1cc(CC(=O)N[C@@H](Cc2ccccc2)C(=O)N(C)c2ccc(Cl)cc2)c2ccccc21 | 7.1 °C | 10 µM | 0.32 µM
10 | Cc1[nH]c2ccccc2c1CC(=O)N[C@@H](Cc1ccccc1)C(=O)Nc1ccccc1 | 0.7 °C | 40 µM | > 20 µM
11 | O=C(Cc1c[nH]c2ccccc12)N[C@@H](Cc1ccccc1)C(=O)Nc1ccccc1 | 0 °C | 96 µM | > 20 µM
12 | Cc1[nH]c2ccccc2c1CC(=O)N[C@@H](Cc1ccccc1)C(=O)NCc1cccc2[nH]ccc12 | 0 °C | 36 µM | > 20 µM
13 | Cc1[nH]c2ccccc2c1CC(=O)N[C@@H](Cc1ccccc1)C(=O)Nc1cccc(C#N)c1 | -0.5 °C | > 100 µM | > 20 µM
14 | Cc1c(CC(=O)N[C@@H](Cc2ccccc2)C(=O)N(C)c2cccc(Cl)c2)c2ccccc2n1C(C)C | 5.5 °C | 14 µM | 0.36 µM
15 | O=C(Cc1c[nH]c2ccccc12)N[C@@H](Cc1ccccc1)C(=O)O | -0.6 °C | > 50 µM | > 20 µM
16 | CN(C(=O)[C@H](Cc1ccccc1)NC(=O)Cc1c[nH]c2ccccc12)c1cccc(Br)c1 | 3.5 °C | < 50 µM | 2 µM
17 | CC(C)n1cc(CC(=O)N[C@@H](Cc2ccccc2)C(=O)N(C)c2cccc(Cl)c2)c2ccccc21 | 4.5 °C | 13 µM | 1.3 µM
18 | Cc1[nH]c2ccccc2c1CC(=O)N[C@@H](Cc1ccccc1)C(=O)N(C)c1cccnc1 | 0 °C | > 100 µM | > 20 µM
19 | CCn1c(C)c(CC(=O)N[C@@H](Cc2ccccc2)C(=O)N(C)c2cccc(Cl)c2)c2ccccc21 | 9.2 °C | 16 µM | 0.49 µM
20 | CN(C(=O)[C@H](Cc1ccccc1)NC(=O)Cc1c[nH]c2ccccc12)c1cccnc1 | -0.8 °C | > 100 µM | > 20 µM
21 | Cc1[nH]c2ccccc2c1CC(=O)N[C@@H](Cc1ccccc1)C(=O)NC(c1ccccc1)c1ccccc1 | 0 °C | > 100 µM | > 20 µM
22 | CCN(C(=O)[C@H](Cc1ccccc1)NC(=O)Cc1c(C)n(CC)c2ccccc12)c1ccccc1 | 10 °C | 20 µM | 0.56 µM
23 | Cc1cc(N(C)C(=O)[C@H](Cc2ccccc2)NC(=O)Cc2c(C)[nH]c3ccccc23)n[nH]1 | 0 °C | < 100 µM | > 20 µM
24 | CCn1c(C)c(CC(=O)N[C@@H](Cc2ccccc2)C(=O)N(C)c2cccc(F)c2)c2ccccc21 | 10.8 °C | 20 µM | 0.33 µM
25 | Cc1[nH]c2ccccc2c1CC(=O)N[C@@H](Cc1ccccc1)C(=O)Nc1nc2ccccc2[nH]1 | -0.6 °C | 15 µM | 11 µM
